In ChEMBL document CHEMBL1149285, “Identification of novel parasitic cysteine protease inhibitors using virtual screening. 1. The ChemBridge database” (J Med Chem, 2004):
The source made the active and inactive calls. No cut-off for these calls is given here.

Assays:
[1] = target: T1, Falcipain 2 (Plasmodium falciparum, UniProt Q9N6S8); experiment: Inhibition of Plasmodium falciparum recombinant falcipain-2
T1 sequence (Q9N6S8 whole entry): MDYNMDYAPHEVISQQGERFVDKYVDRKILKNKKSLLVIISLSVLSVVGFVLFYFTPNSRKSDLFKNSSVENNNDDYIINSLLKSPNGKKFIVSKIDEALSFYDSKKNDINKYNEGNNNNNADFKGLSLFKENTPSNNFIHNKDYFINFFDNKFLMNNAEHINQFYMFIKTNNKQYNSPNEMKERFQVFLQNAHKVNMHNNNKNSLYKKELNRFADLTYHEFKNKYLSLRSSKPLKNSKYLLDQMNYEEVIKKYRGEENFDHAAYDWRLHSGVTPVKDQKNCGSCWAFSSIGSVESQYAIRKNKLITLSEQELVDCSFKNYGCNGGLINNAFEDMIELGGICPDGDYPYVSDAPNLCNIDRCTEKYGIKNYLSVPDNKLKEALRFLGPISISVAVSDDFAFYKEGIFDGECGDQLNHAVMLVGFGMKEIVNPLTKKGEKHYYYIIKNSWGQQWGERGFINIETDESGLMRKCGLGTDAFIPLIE
Procedure, shortened: (§1)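 Equal amounts of recombinant enzyme preincubated 30 min at room temperature with serial inhibitor dilutions from DMSO stocks (DMSO at most 1% in assay) in 100 mM sodium acetate pH 5.5, 10 mM dithiothreitol. Z-Leu-Arg-AMC then added to 25 μM final; fluorescence followed 15 min at room temperature. IC50 taken from percent activity versus concentration plots.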

[2] = target: T2, Cysteine protease falcipain-3 (Plasmodium falciparum, UniProt Q9NBA7); experiment: Inhibition of Plasmodium falciparum recombinant falcipain-3; procedure, shortened: as §1
T2 sequence (Q9NBA7 whole entry): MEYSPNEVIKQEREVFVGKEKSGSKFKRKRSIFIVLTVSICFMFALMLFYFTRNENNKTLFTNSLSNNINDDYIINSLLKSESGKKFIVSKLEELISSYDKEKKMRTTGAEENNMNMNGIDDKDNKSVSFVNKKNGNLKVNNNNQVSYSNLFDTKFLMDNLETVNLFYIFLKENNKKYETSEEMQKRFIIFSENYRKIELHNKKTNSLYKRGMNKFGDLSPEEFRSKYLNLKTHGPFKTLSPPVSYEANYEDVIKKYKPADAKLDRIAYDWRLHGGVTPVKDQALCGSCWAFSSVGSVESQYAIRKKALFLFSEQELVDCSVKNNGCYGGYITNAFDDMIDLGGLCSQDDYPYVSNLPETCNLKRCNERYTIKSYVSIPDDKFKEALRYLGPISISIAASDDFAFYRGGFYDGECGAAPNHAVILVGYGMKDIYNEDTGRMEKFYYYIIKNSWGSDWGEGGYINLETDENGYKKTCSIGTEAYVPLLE

[3] = system: Plasmodium falciparum; experiment: Antiplasmodial activity against chloroquine-sensitive Plasmodium falciparum D6 after 48 hrs as LDH reporter activity; format: functional, organism-based; conditions: D6, 48 h
Procedure, shortened: (§2)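 Asynchronous P. falciparum cultures (2% hematocrit, 2% parasitemia) were exposed to compound dilutions prepared in DMSO. They were incubated 48 h at 37 °C in a humidified chamber under 90% N2, 5% CO2, 5% O2. Growth was read as parasite lactate dehydrogenase activity using Malstat reagent. Medium-only and erythrocyte-only wells were included, with chloroquine and artemisinin as positive and DMSO as negative controls.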

[4] = system: Plasmodium falciparum; experiment: Antiplasmodial activity against chloroquine-resistant Plasmodium falciparum W2 as LDH activity after 48 hrs; format: functional, organism-based; conditions: W2, 48 h; procedure, shortened: as §2
[5] = target: T3, Cysteine protease (Leishmania donovani) (UniProt Q95WR6); experiment: (§3) Inhibition of Leishmania donovani cysteine protease
T3 sequence (whole entry): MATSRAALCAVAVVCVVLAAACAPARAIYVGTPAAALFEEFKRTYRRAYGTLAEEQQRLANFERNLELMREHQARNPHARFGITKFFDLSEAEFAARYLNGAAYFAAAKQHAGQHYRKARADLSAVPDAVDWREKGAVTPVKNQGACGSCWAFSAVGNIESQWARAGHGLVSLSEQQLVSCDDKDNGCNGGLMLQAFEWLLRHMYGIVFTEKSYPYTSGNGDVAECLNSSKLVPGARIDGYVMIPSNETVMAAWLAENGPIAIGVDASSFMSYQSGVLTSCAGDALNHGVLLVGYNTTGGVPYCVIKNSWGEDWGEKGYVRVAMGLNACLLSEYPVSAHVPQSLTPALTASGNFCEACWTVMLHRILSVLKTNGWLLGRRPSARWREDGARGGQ

[6] = system: Leishmania donovani; experiment: Antileishmanial activity against Leishmania donovani promastigotes after 72 hrs by Alamar blue assay; format: functional, organism-based
Procedure, shortened: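 L. donovani promastigote culture at 2 × 10⁶ cells/mL given diluted compounds, incubated 72 h at 26 °C; growth read by Alamar blue. Pentamidine and amphotericin B as reference agents; IC50 computed from growth inhibition curve.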

[7] = system: Vero; experiment: Cytotoxicity against Vero cells at 23.8 ug/mL by Neutral red assay; format: cell-based; conditions: chlorocebus sabaeus
Procedure, shortened: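 VERO monkey kidney […] exposed to compounds alongside the antiparasitic assays, viability by Neutral Red uptake; highest concentration tested 23.8 μg/mL; IC50 computed from growth inhibition curve.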

[8] = target: T4, Cysteine protease (Leishmania donovani, UniProt Q95WR6); experiment: as §3
T4 sequence (Q95WR6 whole entry): T3 sequence (whole entry)

Compound	IC50 [1] [µM]	IC50 [2] [µM]	EC50 [3] [µM]	EC50 [4] [µM]	Activity [5]	Activity [6]	Activity [7]	IC50 [6] [µM]	IC50 [8] [µM]
O=C(CSc1nnnn1-c1ccccc1)Nc1ccc(-n2cnnn2)cc1	7.5	5.4	62.7	50.1	inactive	inactive	Non-toxic	–	–
N#CCC(=O)N/N=C\c1ccc(OCC(=O)Nc2ccc(F)cc2)cc1	5.7	> 50	59.3	67.2	inactive	inactive	Non-toxic	–	–
OC[C@@H](O)/C=N/Nc1nc(Nc2ccccc2)nc(Nc2ccccc2)n1	> 50	> 50	2.5	3.3	inactive	–	Non-toxic	1.9	–
Oc1ccc(Nc2nc(-c3cccnc3)cs2)cc1	22.5	> 50	52	50.1	inactive	–	Non-toxic	11.5	–
O=C(N/N=C/c1ccccc1O)c1cccc(C(=O)N/N=C/c2ccccc2O)n1	7	10.5	3.7	6.2	inactive	inactive	Non-toxic	–	–
CCCc1cc(O)nc(SCC(=O)Nc2ccccc2)n1	–	–	> 78.4	> 78.4	inactive	inactive	–	–	–
C/C(=N\NS(=O)(=O)c1ccc(C)cc1)c1c(O)c2ccccc2oc1=O	3.9	13.9	63.9	63.9	inactive	inactive	Non-toxic	–	–
C[C@@H]1CC[C@H]2[C@@H](C)C(=O)O[C@@H]3O[C@@]4(C)CC[C@@H]1[C@]32OO4 [ARTEMISININ]	–	–	0.012	0.017	–	–	–	–	–
O=C(Cn1nnc(-c2ccccc2)n1)N/N=C1\C(=O)Nc2ccccc21	27.3	> 50	68.5	43.2	–	inactive	Non-toxic	–	130
O=C(CNC(=O)[C@@H]1COc2ccccc2O1)N/N=C/c1cccs1	26.6	> 50	68.9	68.9	inactive	inactive	Non-toxic	–	–
O=C(Nc1cccc(O)c1)c1cccc(S(=O)(=O)Nc2cccc(O)c2)c1	> 50	> 50	35.1	37.7	inactive	–	Non-toxic	0.3	–
Oc1ccc(/C=N/c2ccc(/N=C/c3ccc(O)cc3O)c(Cl)c2)c(O)c1	2.1	7.5	12.3	20.9	–	inactive	Non-toxic	–	65.3
OC[C@H](O)/C=N/Nc1nc(Nc2ccccc2)nc(N2CCCCC2)n1	54.6	> 50	4.8	5.3	inactive	–	Non-toxic	3.6	–
CCOP(=O)(CC(=O)NNC(=O)Nc1cccc2ccccc12)OCC	53.4	> 50	52.7	40.9	inactive	inactive	Non-toxic	–	–
O=C(N/N=C/c1ccc(/C=N/NC(=O)c2ccccc2O)cc1)c1ccccc1O	2.2	27.8	31.1	34.8	inactive	inactive	Non-toxic	–	–
CCN(CC)CCCC(C)Nc1ccnc2cc(Cl)ccc12 (stereo not drawn) [CHLOROQUINE]	–	–	0.009	0.28	–	–	–	–	–
N=C(N)c1ccc(OCCCCCOc2ccc(C(=N)N)cc2)cc1 [PENTAMIDINE]	–	–	–	–	–	–	–	2	–
O=C(NCc1ccc(/C=c2/sc3n(c2=O)CCN=3)o1)C(=O)Nc1ccccc1	6.2	11.8	> 60	> 60	inactive	inactive	Non-toxic	–	–
O=C(O)c1ccccc1N/N=C/c1ccc(/C=N/Nc2ccccc2C(=O)O)cc1	1	4.9	34.8	41	–	inactive	Non-toxic	–	72
Oc1ccc(/C=N/CC/N=C/c2ccc(O)cc2O)c(O)c1	20.8	> 50	46.6	74.9	inactive	inactive	Non-toxic	–	–
CCCc1cc(=O)[nH]c(SCC(=O)Nc2ccccc2)n1	59.9	> 50	–	–	–	–	Non-toxic	–	–
CC(C)CC(=O)N[C@H](C(=O)N[C@H](C(=O)N[C@@H](CC(C)C)[C@@H](O)CC(=O)N[C@@H](C)C(=O)N[C@@H](CC(C)C)[C@@H](O)CC(=O)O)C(C)C)C(C)C [PEPSTATIN]	–	–	–	–	–	–	–	–	0.16
COC(=O)c1ccccc1NC(=O)COC(=O)CSc1nc(C)cc(C)n1	6.2	12	61.1	61.1	inactive	inactive	Non-toxic	–	–
O=C(Cc1nnc(NC(=O)c2ccccc2)s1)N/N=C\c1ccc(O)c(O)c1	31.1	> 50	> 59.9	> 59.9	inactive	inactive	Non-toxic	–	–
CC(C)C[C@H](NC(=O)[C@H]1O[C@@H]1C(=O)O)C(=O)NCCCCN=C(N)N [E-64]	0.015	0.035	–	–	–	–	–	–	–
CCCS(=O)(=O)N1CCN(S(=O)(=O)c2ccc3ccccc3c2)CC1	12.4	29.6	> 62.2	> 62.2	inactive	inactive	Non-toxic	–	–
Cc1cccc(NC(=O)CCC(=O)N/N=C/c2cc(Cl)ccc2O)c1	7.5	5.4	13.5	12.1	inactive	inactive	Non-toxic	–	–
O=C(CSc1ccc2ccccc2n1)N/N=C/c1ccc(O)cc1O	63.4	> 50	32.5	67.3	inactive	inactive	Non-toxic	–	–
C[C@@H]1[C@H](O)[C@@H](C)/C=C/C=C/C=C/C=C/C=C/C=C/C=C/[C@H](O[C@@H]2O[C@H](C)[C@@H](O)[C@H](N)[C@@H]2O)C[C@@H]2O[C@](O)(C[C@@H](O)C[C@@H](O)[C@H](O)CC[C@@H](O)C[C@@H](O)CC(=O)O[C@H]1C)C[C@H](O)[C@H]2C(=O)O [AMPHOTERICIN B]	–	–	–	–	–	–	–	0.16	–
